# Measured values from publication PMC3667555 (Bioconjugate chemistry, 2013).
# Tested on: U87MG human glioma xenografts
# Test: Biodistribution in athymic nude mice bearing U87MG glioma xenografts
# Assay type: in vivo
# Settings: 1 h p.i.
# Outline: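 Female athymic nu/nu mice (4–5 weeks at purchase) received 5 × 10^6 U87MG cells in the shoulder flank and were used 4 weeks later (tumor 0.1–0.5 g, mice 20–25 g). Each got ~0.1 MBq HPLC-purified 99mTc radiotracer in saline by tail vein. Killed by pentobarbital overdose at 60 min p.i.; blood by heart puncture; organs washed, weighed, γ-counted; %ID/g; n = 4–6.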
# [1] = tail-vein injection, without RGD2
substance,measurement,setting,value
[^99mTc(HYNIC-3P-RGD2)(tricine)(TPPTS)] [Compound 5],Tumor/Blood,,15.36 ± 1.01
same,Tumor/Liver,,2.55 ± 0.36
same,Tumor/Lung,,1.71 ± 0.05
same,Tumor/Muscle,,6.58 ± 1.58
same,Blood uptake,tail-vein injection,0.47 ± 0.06 %ID/g
same,Brain uptake,tail-vein injection,0.17 ± 0.03 %ID/g
same,Eyes uptake,tail-vein injection,1.40 ± 0.13 %ID/g
same,Heart uptake,tail-vein injection,1.67 ± 0.15 %ID/g
same,Kidneys uptake,tail-vein injection,12.28 ± 1.09 %ID/g
same,Liver uptake,tail-vein injection,2.92 ± 0.77 %ID/g
same,Lungs uptake,tail-vein injection,4.25 ± 0.63 %ID/g
same,Muscle uptake,tail-vein injection,1.12 ± 0.15 %ID/g
same,Spleen uptake,tail-vein injection,3.11 ± 0.18 %ID/g
same,Intestine uptake,[1],9.45 ± 1.31 %ID/g
same,Tumor uptake,[1],7.24 ± 0.95 %ID/g
